Source: PubChem BioAssay
Hits are enriched below; roughly 4.5% of the tested compounds scored in any of these assays.
HCV NS3 hel inh: blocks Hepatitis C virus NS3 helicase unwinding; NS3 helicase DNA unwinding, Cy5 molecular beacon fluorescence; inhibition, % at 10.9 µM; hit rate 0.56% among 290,000;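 active = inhibition above the mean of all tested compounds plus 3 SD, set per campaign, cut at about 35% in these data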
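Assay system: hepatitis C virus NS3 helicase domain fragment enzyme. Also added: annealed dual-labelled DNA beacon duplex, ATP-started. Timing: 1 h reaction at 25 °C, ATP-initiated. Technique: Cy5 fluorescence at 0 and 60 min, beacon hairpin quenching. Evaluation: % inhibition of unwinding. Replication: one well per compound.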
UPR CHOP act: activators of apoptotic arm of unfolded protein response (CHOP). activation, % at 10 µM. hit rate 0.34% among 330,000. CHO-CHOP luciferase reporter, UPR activation, luminescence; percent of tunicamycin response over DMSO baseline;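 active = at 10 µM dose, activation of 40% or more, normalized to positive control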
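System: CHO CHOP reporter cells. Amount: 500 cells per well. Buffer or medium: F12 medium, 10% FBS. Compound dosing: one dose, 10 µM in 0.5% DMSO. Incubation: 6 h compound exposure at 37 °C after overnight seeding. Technique: Steady-Glo luciferase luminescence. Benchmarks: tunicamycin and DMSO controls.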
M18AAP inhibitor: blocks P. falciparum M18 aspartyl aminopeptidase. recombinant PfM18AAP, H-Glu-NHMec fluorogenic cleavage. AID 1822. inhibition, % at 7.35 µM. hit rate 1.2% among 290,000;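 active = inhibition above the campaign mean inhibition over all tested compounds plus 3 SD, cut at about 28% in these data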
CHOP inh: blocks CHOP induction under ER stress. AID 2732. hit rate 3.8% among 220,000. CHO-K1 CHOP-promoter luciferase, tunicamycin-induced, 15-18 h. inhibition, % at 10 µM;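 active = compounds that reduced the stress-induced luciferase reporter signal by more than about 70% of percent inhibition, limit read from the data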
XBP1 UPR activ: adaptive UPR (XBP1) activation | CHO-XBP1 luciferase reporter, IRE1-XBP1 UPR activation, luminescence; percent of tunicamycin response, DMSO as zero | hit rate 0.33% among 330,000 | activation, % at 20 µM | AID 463104;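 active = versus positive control, 20 µM dose yields 30% or more activation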
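Material: CHO-XBP1 cells stably carrying IRE1-XBP1-driven luciferase reporter | Medium: F12 with 10% serum | Compound dosing: 20 µM single concentration, DMSO 1% | Incubation: Overnight seeding at 37 °C, 6 h compound treatment at 37 °C | Detection: Steady-Glo luminescence read | Read-out basis: % activation of reporter signal versus tunicamycin and DMSO controls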
p97 inhibitor: inhibitors of human p97 ATPase; AID 1481; hit rate 0.42% among 220,000; P55072; recombinant p97 ATPase, Kinase-Glo ATP luminescence, 3 h; inhibition, % at 8 µM; in the data active = inhibition above about 15%
Target sequence (P55072 whole entry, looked up): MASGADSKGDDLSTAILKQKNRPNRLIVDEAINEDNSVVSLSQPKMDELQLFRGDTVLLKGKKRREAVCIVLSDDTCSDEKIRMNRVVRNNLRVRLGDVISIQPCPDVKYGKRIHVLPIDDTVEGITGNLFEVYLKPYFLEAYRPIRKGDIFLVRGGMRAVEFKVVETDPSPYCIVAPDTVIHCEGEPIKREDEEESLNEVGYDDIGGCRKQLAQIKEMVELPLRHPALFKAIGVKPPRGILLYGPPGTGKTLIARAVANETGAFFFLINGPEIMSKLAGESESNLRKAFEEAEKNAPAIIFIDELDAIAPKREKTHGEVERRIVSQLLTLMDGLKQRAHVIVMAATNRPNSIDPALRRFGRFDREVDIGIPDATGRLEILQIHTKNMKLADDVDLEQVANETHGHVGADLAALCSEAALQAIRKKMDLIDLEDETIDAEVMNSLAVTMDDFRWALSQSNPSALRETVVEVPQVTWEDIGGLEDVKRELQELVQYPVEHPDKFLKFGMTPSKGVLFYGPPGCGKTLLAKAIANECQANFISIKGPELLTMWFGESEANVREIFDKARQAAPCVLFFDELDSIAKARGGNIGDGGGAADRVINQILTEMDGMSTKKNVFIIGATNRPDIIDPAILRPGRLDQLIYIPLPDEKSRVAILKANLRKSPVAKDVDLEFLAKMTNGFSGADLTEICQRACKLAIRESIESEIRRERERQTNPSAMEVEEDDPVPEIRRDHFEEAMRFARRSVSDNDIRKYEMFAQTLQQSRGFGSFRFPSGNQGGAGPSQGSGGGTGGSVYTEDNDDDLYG
Of the large screens only hits and unclear results are named; the others gave an inactive call.

O=C(Nc1ccc(Cl)cc1)Nc1cccc2nsnc12	CHOP inh 73
Cc1ccc(OCC(=O)NNC(=O)CSc2ncnc3sc(C)c(C)c23)cc1	CHOP inh 89
CC1CCCCN1S(=O)(=O)c1ccc(C(=O)Nc2nnc(-c3ccccc3Cl)o2)cc1 (stereo unspecified)	CHOP inh 77.3
Cc1ccc(Cn2ccc(NC(=O)c3cc4nc(-c5ccco5)cc(C(F)(F)F)n4n3)n2)cc1	CHOP inh 92.8
CCNC(=S)/N=C(/Nc1ccccc1)Nc1nc(C)cc(C)n1	M18AAP inhibitor 30
CCN1CC(c2ccccc2)C(c2ccc(Cl)cc2)=N1 (stereo unspecified)	CHOP inh 79.5
O=C1CC(=O)CC(c2ccco2)C1	M18AAP inhibitor 28
CSc1nc(C)cc(SCC(=O)Nc2ccc(Cl)cc2Cl)n1	CHOP inh 87
O=C(N/N=C\C=C\c1ccco1)c1cc(-c2ccc3ccccc3c2)n[nH]1	CHOP inh 80
Brc1ccc(-c2ccc(C3Nc4cccc5cccc(c45)N3)o2)cc1	XBP1 UPR activ 37 (no result: HCV NS3 hel inh, M18AAP inhibitor, CHOP inh, p97 inhibitor)
CC(=O)NNC(=S)NCCc1ccccc1	M18AAP inhibitor 30
Cc1nn(-c2nc(-c3ccco3)cc(C(F)(F)F)n2)c(C)c1Br	CHOP inh 72.6
COc1ccc(NC(=O)CSc2ncn[nH]2)c([N+](=O)[O-])c1	none
COC(=O)C(C)Oc1cc(OC(C)C(=O)OC)c2c(-c3ccccc3)cc(=O)oc2c1 (stereo unspecified)	none (no result: CHOP inh, p97 inhibitor)
Cc1ccc(C)c(N2CCN(C(=O)C3CCN(c4nc(C)cc(C)n4)CC3)CC2)c1	CHOP inh 87.9
COc1ccccc1N1CCN(c2ccc(-c3ccccc3)nn2)CC1	CHOP inh 78.8
CC(C)N(C(=O)C[n+]1ccsc1N)c1ccccc1	none
Clc1cc(Cl)c(OCc2nc(-c3ccccn3)no2)cc1Cl	CHOP inh 96
C[C@H](CO)N1C[C@H](C)[C@@H](CN(C)C(=O)Nc2ccccc2)Oc2c(NS(=O)(=O)c3cccs3)cccc2C1=O	none (no result: HCV NS3 hel inh, M18AAP inhibitor, CHOP inh, p97 inhibitor)
S=C(NC1CCCCC1)N(CCc1ccccc1)CCc1ccccc1	none
Cc1ccc(CN(C)CC(=O)Nc2ccc3c(c2)CCC3)cc1	none
Cc1ccc(S(=O)(=O)N(C)CC(=O)NNC(=O)CCS(=O)(=O)c2ccccc2)cc1	none (no result: HCV NS3 hel inh, M18AAP inhibitor, CHOP inh, p97 inhibitor)
CC12CCC(C/C1=N/NC(=O)Nc1ccccc1)C2(C)C (stereo unspecified)	CHOP inh 89.6
O=C1C=C(Nc2ccccc2)c2ccccc2C1=O	none
Cc1csc2c(=O)sc(NC(=O)c3ccc(F)cc3)nc12	none
COc1ccc(C2=NO[C@@](CC(=O)O)(C(=O)Nc3ccc4c(c3)OCCO4)C2)cc1	none (no result: CHOP inh, p97 inhibitor)
Clc1ccc(OCc2nc(-c3ccncc3)no2)c(Cl)c1	CHOP inh 83
Cc1ccc(C2c3c(oc4ccccc4c3=O)C(=O)N2c2nnc(C(C)C)s2)o1 (stereo unspecified)	CHOP inh 85
CC(C)Cc1cc(C(=O)Nc2sc3c(c2C#N)CCCC3)no1	CHOP inh 77.4
COc1ccc(-c2csc(N(Cc3ccccc3)C(=O)COc3ccc(Cl)cc3)n2)cc1	CHOP inh 91
CCc1ccc(C(=O)NNC(=O)CCc2nc3ccccc3c(=O)[nH]2)cc1	none (no result: HCV NS3 hel inh, M18AAP inhibitor, CHOP inh, p97 inhibitor)
CCS(=O)(=O)N1Cc2ccccc2CC1C(=O)OCC(=O)Nc1ccc(C)cc1 (stereo unspecified)	none
C=CCc1ccccc1OCC(=O)N/N=C/c1ccc(OC(C)=O)cc1OC(C)=O	CHOP inh 72.6
COc1cc(Cl)ccc1OCc1cc(C(=O)N(C)CC2CCCCO2)no1 (stereo unspecified)	none (no result: CHOP inh, p97 inhibitor)
O=C(Nc1ccc2nc(-c3cccs3)c(-c3cccs3)nc2c1)NC1CC1	CHOP inh 92
O=C(Nc1ccc(Br)cc1)c1cccc(N2C(=O)C3C4CCC(C4)C3C2=O)c1 (stereo unspecified)	none
CCOc1ccc(NC(=O)COC(=O)c2ccc3ncsc3c2)cc1OCC	none (no result: HCV NS3 hel inh, M18AAP inhibitor, CHOP inh, p97 inhibitor)
COc1cc(/C=N/O)ccc1OCc1ccc(Cl)cc1	none
N#CC(C#N)=C1C=CC=CN1/C(=C\c1ccco1)C(=O)c1ccc(Cl)cc1	CHOP inh 110.7 (no result: UPR CHOP act, XBP1 UPR activ)
COc1ccc(NC(=O)CSc2nc3sc(C)cc3c(=O)n2C)c(OC)c1	none (no result: CHOP inh, p97 inhibitor)
O=C(Nc1ccncc1)Nc1cccc(Cl)c1Cl	none (no result: CHOP inh, p97 inhibitor)
COc1ccc(NC(=O)Cc2nnc(SCC(=O)NC3=NCCS3)n2C)cc1	none (no result: CHOP inh, p97 inhibitor)
CCCCOC(=O)CSc1nnc(-c2ccc(Cl)cc2Cl)o1	CHOP inh 71
COc1ccc(S(N)(=O)=O)cc1C(=O)OCC1CCCCC1	none (no result: CHOP inh, p97 inhibitor)
C/C(=N\Nc1c(Cl)c(Cl)nc(C(=O)O)c1Cl)c1ccc(O)cc1	M18AAP inhibitor 31 (no result: CHOP inh, p97 inhibitor)
CCCCc1c(O)cc(C)[nH]c1=O	none
N#Cc1c(N)nc2c(c1-c1ccc(Br)s1)CCCC2	none
COc1cc(/C=N/N=C(N)N)ccc1OCc1ccc(Cl)cc1	CHOP inh 78.1
O=C1CC(c2ccccc2)CC(O)=C1C=Nc1ccccc1 (stereo unspecified)	none
O=C(O)c1ccc(-c2nc(-c3ccc(Cl)c(Cl)c3)cs2)cc1	none
CC(=O)Oc1ccc(C(=O)Nc2cccc3c2CCCC3)cc1	none (no result: CHOP inh, p97 inhibitor)
COc1ccc(CNc2nc(-c3cccnc3)nn2C(=O)CC(C)C)cc1	CHOP inh 83.5
O=C(NCc1ccccc1Br)c1ccc2c(c1)OCCO2	none (no result: CHOP inh, p97 inhibitor)
S=c1[nH]nc(CSc2nc3ccccc3s2)n1C1CCCCC1	CHOP inh 87
Cc1nc2c3cc(F)ccc3n(Cc3ccccc3)c2s1	CHOP inh 74
COCCN1C(=O)C(=O)/C(=C(/O)c2ccc(S(=O)(=O)N3CCCCC3)cc2)C1c1ccc(OC)cc1 (stereo unspecified)	none (no result: CHOP inh, p97 inhibitor)
CCOC(=O)c1cc(OC(=O)c2ccccc2OC)n(-c2ccccc2)n1	CHOP inh 80
CC1CCc2nc(N)c(C#N)c(-c3cccn3C)c2C1 (stereo unspecified)	CHOP inh 71
Cc1cc(C(=O)COC(=O)Cc2n[nH]c(=O)c3ccccc23)c(C)n1-c1ccc2c(c1)OCO2	CHOP inh 85
CC(=NCCc1c(C)[nH]c2ccc(OC(F)(F)F)cc12)C1=C(O)CC(c2ccccc2)CC1=O (stereo unspecified)	CHOP inh 72
C=CCn1c(=O)[nH]c2cc(C(=O)N3CCN(c4ccc(C(C)=O)cc4)CC3)ccc2c1=O	none
CCc1ccccc1NC(=O)c1cc(-c2cccc(O)c2)on1	none
CC(C)OC(=O)CSc1nc(Cc2ccccc2)nc2ccccc12	CHOP inh 75.5
CCOC(=O)C1CCCCN1C(=O)CCc1c(C)nc2cc(-c3ccccc3)nn2c1C (stereo unspecified)	CHOP inh 72.9
COc1ccc(CCN(C)CC(O)COc2ccc(C(C)=O)cc2OC)cc1OC (stereo unspecified)	none (no result: CHOP inh, p97 inhibitor)
Cc1cc(C)c2c(N)c(C(=O)Nc3ncc(C)s3)sc2n1	CHOP inh 96
